The record followed here is PubChem BioAssay.

The nature of assay [1]: hit retest on RPL19A-GFP reporter strain – cell-based, S. cerevisiae, flow cytometry, cherry picks, mother/daughter gates, confirmation (AID 2270;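 active means GFP response below 50% of the DMSO control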). Particulars: 3 h, at 10 µM, stronger effect = lower value, 100 = same GFP as DMSO wells. A general note: A flow cytometer gives signals particle by particle.
The nature of assay [2]: yeast TOR pathway reporter LAP4-GFP change – cell-based, cherry picks, flow cytometry, mother/daughter gates, confirmation (AID 2271;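 active means GFP response above 150% of the DMSO control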;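 further: ratio of sample to DMSO plate mean so 100% equals DMSO level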). Particulars: S. cerevisiae LAP4-GFP strain, 3 h, at 10 µM, stronger effect = higher value, 100 means same as DMSO control. In short, it runs like this: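 Test system: GFP-fusion yeast strain / Amount: 0.2 OD600 cells / Buffer or medium: SC medium / Dosing: 10 µM single dose / Incubation: compound exposure 3 h at 30 °C, end-over-end rotation / Detection: HT flow cytometry, GFP fluorescence channel / Evaluation: median GFP fluorescence as percent of plate-mean DMSO wells / Control set: DMSO-only negative wells, rapamycin 400 ng/mL positive wells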

A short description of assay [3]: TOR pathway reporter MEP2-GFP, retest of hits – S. cerevisiae, flow cytometry GFP, cherry picks, confirmation (AID 2272;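 active means GFP response above 150% of the DMSO control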;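 further: ratio of well signal to plate DMSO mean so 100% equals DMSO level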). Particulars: S. cerevisiae MEP2-GFP strain, 3 h, at 10 µM, stronger effect = higher value.
Assay [4] is described as follows: yeast AGP1-GFP fluorescence change, single-dose – cell-based, flow cytometry, S. cerevisiae, cherry picks, confirmation (AID 2273).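 Further: median GFP channel fluorescence over the whole cell population gate.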 Particulars: S. cerevisiae AGP1-GFP strain, 3 h, at 10 µM.
Assay [5] is described as follows: TOR pathway CIT2 reporter hit retest – S. cerevisiae, GFP fusion, cherry picks, mother/daughter gates, confirmation (AID 2274). Particulars: S. cerevisiae CIT2-GFP strain, flow cytometry, 3 h, at 10 µM, stronger effect = higher value.
[6] abbreviates: measured here: daughter cell gate.
Where [7] appears, read: measured here: mother cell gate.
Setting [8] is: measured here: daughter cell gate response.
Setting [9] is: measured here: mother cell gate response.

Activity calls are given as the source filed them.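 How the source made its calls, unless noted: active means GFP response above 150% of the DMSO level; inconclusive means fewer than 70 events counted for a yeast strain; inactive means the rest.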

`COc1ccc(-c2csc(N(CC(C)C)C(=O)c3ccco3)n2)cc1`: the GFP response vs DMSO in assay [1] is 98.2% (inactive); in assay [1] (setting [6]), 100%; in assay [1] (setting [7]), 97.7%; in assay [3] it was 101% (inactive). The values for the GFP response relative to DMSO in assay [2], in assay [2] (setting [8]) and in assay [2] (setting [9]) were 101% (inactive), 101% and 100%, respectively. The GFP response, % of DMSO in assay [4] is 100% (inactive); in assay [5], 98.6% (inactive); in assay [5] (setting [6]), 101%; in assay [5] (setting [7]) it was 97.1%.

As to `COC(=O)c1cc(NC(=O)c2c(Cl)nc3sccn23)cc(C(=O)OC)c1`, the GFP response vs DMSO in assay [1] was 97% (inactive); in assay [1] (setting [6]), 98.6%; in assay [1] (setting [7]), 96.9%; in assay [3], 102% (inactive). For the same molecule, the GFP response relative to DMSO is 92.8% (inactive) in assay [2], 92.8% in assay [2] (setting [8]) and 92.9% in assay [2] (setting [9]). In addition, the GFP response, % of DMSO in assay [4] was 90% (inactive); in assay [5] it was 99.7% (inactive); in assay [5] (setting [6]), 101%; in assay [5] (setting [7]), 99.7%.

Take `C[n+]1ccc(/C=C/c2c[nH]c3ccc(F)cc23)cc1`: the GFP response vs DMSO is 101% (inactive) in assay [1], 99.5% in assay [1] (setting [6]), 102% in assay [1] (setting [7]) and 120% (inactive) in assay [3]. Also, the GFP response relative to DMSO in assay [2] is 113% (inactive); in assay [2] (setting [8]), 110%; in assay [2] (setting [9]) it was 115%. The GFP response, % of DMSO is 104% (inactive) in assay [4], 110% (inactive) in assay [5], 108% in assay [5] (setting [6]) and 112% in assay [5] (setting [7]).

Regarding `O=C(CC1SC(=Nc2ccccc2F)N(CCN2CCOCC2)C1=O)Nc1ccc(F)cc1F` (stereo not drawn), the GFP response vs DMSO in assay [1] was 96.8% (inactive); in assay [1] (setting [6]) it was 97.4%; in assay [1] (setting [7]), 96.6%; in assay [3] it was 102% (inactive). Further, the GFP response relative to DMSO in assay [2] was 95.4% (inactive); in assay [2] (setting [8]) it was 96%; in assay [2] (setting [9]) it was 94%. Besides, the GFP response, % of DMSO in assay [4] is 97.8% (inactive); in assay [5], 98.3% (inactive); in assay [5] (setting [6]), 99.1%; in assay [5] (setting [7]), 98.5%.

As to `Cc1ccccc1NC(=O)c1ccccc1`, the GFP response vs DMSO is 96.6% (inactive) in assay [1], 98.1% in assay [1] (setting [6]), 96.9% in assay [1] (setting [7]) and 107% (inactive) in assay [3]. Besides, the GFP response relative to DMSO was 95.4% (inactive) in assay [2], 97.6% in assay [2] (setting [8]) and 94% in assay [2] (setting [9]). In addition, the GFP response, % of DMSO in assay [4] is 96.4% (inactive); in assay [5], 98.3% (inactive); in assay [5] (setting [6]), 99.1%; in assay [5] (setting [7]), 97.3%.

`COc1cc(NC(=O)c2ccc(Br)cc2)ccc1NC(=O)c1cc2ccccc2o1`: the GFP response vs DMSO was 99.9% (inactive) in assay [1], 99% in assay [1] (setting [6]), 100% in assay [1] (setting [7]) and 100% (inactive) in assay [3]. Also, the GFP response relative to DMSO was 96.2% (inactive) in assay [2], 98.7% in assay [2] (setting [8]) and 98.3% in assay [2] (setting [9]). Further, the GFP response, % of DMSO in assay [4] is 95.7% (inactive); in assay [5], 96.5% (inactive); in assay [5] (setting [6]), 96.5%; in assay [5] (setting [7]), 97.7%.

Consider `Cc1ccc(C)c(-c2nnc(NC(=O)c3ccc([N+](=O)[O-])o3)o2)c1`, for which the GFP response vs DMSO in assay [1] was 101% (inactive); in assay [1] (setting [6]), 95.7%; in assay [1] (setting [7]), 101%; in assay [3], 107% (inactive). Besides, the figures for the GFP response relative to DMSO in assay [2], in assay [2] (setting [8]) and in assay [2] (setting [9]) were 115% (inactive), 114% and 116%, respectively. Further, the GFP response, % of DMSO in assay [4] is 91.6% (inactive); in assay [5], 90.1% (inactive); in assay [5] (setting [6]) it was 90.2%; in assay [5] (setting [7]) it was 87%.

For the molecule `COc1ccc(-c2ccc(SCC(=O)N3c4ccccc4CC3C)nn2)cc1OC` (stereo not drawn), the GFP response vs DMSO in assay [1] is 99.1% (inactive); in assay [1] (setting [6]) it was 98%; in assay [1] (setting [7]), 99.3%; in assay [3], 102% (inactive). Besides, the GFP response relative to DMSO in assay [2] is 100% (inactive); in assay [2] (setting [8]), 101%; in assay [2] (setting [9]), 101%. Further, the GFP response, % of DMSO in assay [4] is 99.3% (inactive); in assay [5], 96.4% (inactive); in assay [5] (setting [6]), 96.4%; in assay [5] (setting [7]), 95.6%.

In the case of `O=S(=O)(c1ccccc1)N1N=C(c2cccs2)CC1c1ccc(F)cc1` (stereo not drawn), the GFP response vs DMSO is 99.7% (inactive) in assay [1], 97.8% in assay [1] (setting [6]), 100% in assay [1] (setting [7]) and 100% (inactive) in assay [3]. Moreover, the GFP response relative to DMSO in assay [2] was 97.4% (inactive); in assay [2] (setting [8]), 94.1%; in assay [2] (setting [9]) it was 101%. Also, the GFP response, % of DMSO in assay [4] is 104% (inactive); in assay [5], 97.8% (inactive); in assay [5] (setting [6]), 96.5%; in assay [5] (setting [7]), 98.7%.

On to `CCCCCCCCC/C(=N\O)c1ccccn1`, for which the GFP response vs DMSO in assay [1] is 85% (inactive); in assay [1] (setting [6]) it was 81.4%; in assay [1] (setting [7]), 82.6%; in assay [3] it was 108% (inactive). The figures for the GFP response relative to DMSO in assay [2], in assay [2] (setting [8]) and in assay [2] (setting [9]) were 214% (active), 170% and 213%, respectively. Moreover, the GFP response, % of DMSO in assay [4] is 89.3% (inactive); in assay [5] it was 97.2% (inactive); in assay [5] (setting [6]) it was 90.5%; in assay [5] (setting [7]), 97.1%.

In the case of `O=S(=O)(c1ccccc1)N1N=C(c2cccs2)CC1c1ccc(Br)cc1` (stereo not drawn), the GFP response vs DMSO in assay [1] is 98% (inactive); in assay [1] (setting [6]) it was 99.4%; in assay [1] (setting [7]) it was 98.4%; in assay [3], 102% (inactive). Further, the values for the GFP response relative to DMSO in assay [2], in assay [2] (setting [8]) and in assay [2] (setting [9]) were 97.9% (inactive), 99.2% and 97.2%, respectively. The GFP response, % of DMSO is 98.3% (inactive) in assay [4], 98.3% (inactive) in assay [5], 97.2% in assay [5] (setting [6]) and 97.3% in assay [5] (setting [7]).

As for `CCOC(=O)Cc1csc(NC(=O)c2sc3nc4cc(C)ccc4cc3c2N)n1`, the GFP response vs DMSO in assay [1] is 98.6% (inactive); in assay [1] (setting [6]), 100%; in assay [1] (setting [7]), 89.8%; in assay [3], 114% (inactive). The results for the GFP response relative to DMSO in assay [2], in assay [2] (setting [8]) and in assay [2] (setting [9]) were 104% (inactive), 92% and 111%, respectively. Besides, the GFP response, % of DMSO in assay [4] is 104% (inactive); in assay [5], 105% (inactive); in assay [5] (setting [6]), 102%; in assay [5] (setting [7]) it was 104%.

As to `NS(=O)(=O)c1ccc(S(=O)(=O)c2ccccc2)nc1`, the GFP response vs DMSO in assay [1] is 98.2% (inactive); in assay [1] (setting [6]) it was 99.1%; in assay [1] (setting [7]), 96.9%; in assay [3], 102% (inactive). Further, the results for the GFP response relative to DMSO in assay [2], in assay [2] (setting [8]) and in assay [2] (setting [9]) were 97.9% (inactive), 97.6% and 97.2%, respectively. The GFP response, % of DMSO in assay [4] was 95.6% (inactive); in assay [5], 103% (inactive); in assay [5] (setting [6]), 105%; in assay [5] (setting [7]), 102%.
